Test results: ChEMBL document CHEMBL4346667 (Eur J Med Chem, 2019)

How the values were obtained:
MCF7 [1] = experiment: Induction of apoptosis in human MCF7 cells assessed as early apoptotic cells at 1 uM after 48 hrs by Annexin V-FITC/propidium iodide staining-based flow cytometric analysis (reference value: 9.1%); assay type: functional
Procedure, shortened: (§1)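 Log-phase cells seeded in 6-well plates and treated after adhesion; incubated in cycles of 6 h on/6 h off up to 48 h. Collected after PBS washes and trypsin, resuspended in Ca2+-enriched binding buffer. Stained with annexin V (1 µg/mL) plus PI (0.5 µg/mL) 15 min in the dark at room temperature. 10,000 events, FL1 vs FL2. At least three repeats.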

MCF7 [2] = experiment: Induction of apoptosis in human MCF7 cells assessed as late apoptotic cells at 5 uM after 24 hrs by Annexin V-FITC/propidium iodide staining-based flow cytometric analysis (reference value: 5.6%); assay type: functional; procedure, shortened: as §1

Molecule `COc1cc([C@@H]2c3cc4c(cc3[C@@H](O[C@@H]3O[C@@H]5CO[C@@H](C)O[C@H]5[C@H](O)[C@H]3O)[C@H]3COC(=O)[C@H]23)OCO4)cc(OC)c1O` [ETOPOSIDE] has an Activity (MCF7 [1]) of 14.8% and an Activity (MCF7 [2]) of 8.4%.
